Experimental findings from ChEMBL document CHEMBL1649409, “One-pot microwave assisted synthesis under green chemistry conditions, antioxidant screening, and cytotoxicity assessments of benzimidazole Schiff bases and pyrimido[1,2-a]benzimidazol-3(4H)-ones” (Eur J Med Chem, 2011) are described below.

Active and inactive are the calls of the source. The calls are words filed in the database; no cut-off is given here.

Data set [1] can be described thus: Antioxidant activity assessed as protection against […]-induced linoleic acid lipid peroxidation 0.01 mM. Format: functional. A digest of the protocol: (§1)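 Linoleic acid sodium salt (16 mM solution) in 0.05 M phosphate buffer, pH 7.4, prethermostated at 37 °C. Oxidation started at 37 °C under air with 40 mM AAPH solution, with compound aliquots in DMSO present. Blanks carry the same DMSO level. Conjugated diene hydroperoxide formation followed by absorbance increase at 234 nm. At least triplicate, averaged.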

Data set [2] concerns Radical scavenging activity. Nature of the data set: Antioxidant activity assessed as DPPH radical scavenging activity at 0.05 mM after 60 mins. It counts as functional. In a few lines: (§2)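 DPPH (0.05 mM in absolute ethanol) mixed with an equal volume of compound in DMSO (final 0.05 mM). Shaken vigorously, left 20 or 60 min, absorbance read at 517 nm. Percent activity calculated; three replicates averaged.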
For orientation: The DPPH test is a chemical assay of radical scavenging.

The subject of data set [3] is Glycine max. Nature of the data set: Inhibition of soybean LOX at 0.1 mM. In a few lines: (§3)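 Soybean lipoxygenase solution (1/9×10^-4 w/v in saline) incubated at RT with sodium linoleate and compound in DMSO. Conversion to 13-hydroperoxylinoleic acid recorded at 234 nm against a standard inhibitor. At least triplicate, averaged.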
The subject of data set [4] is Glycine max. The data set is described as follows: Inhibition of soybean LOX at 0.01 mM. In a few lines:
as §3

Data set [5] is described as follows: Antioxidant activity assessed as protection against […]-induced linoleic acid lipid peroxidation 0.1 mM. Format: functional. A digest of the protocol: as §1
Data set [6] relates to Radical scavenging activity. Nature of the data set: Antioxidant activity assessed as DPPH radical scavenging activity at 0.05 mM after 20 mins. Format: functional. A digest of the protocol:
as §2

Data set [7] is described as follows: Cytotoxicity against human lung fibroblast assessed as cell viability at 0.17 mM after 24 hrs by MTT assay. It counts as cell-based. Conditions: human lung fibroblasts, read-out: Activity. In a few lines: (§4)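 Human lung fibroblasts, passage 19, grown in DMEM with 10% FBS, penicillin and streptomycin at 37 °C, 5% CO2. Seeded at 3×10^4 cells/mL and allowed to adhere 24 h. Exposed 24 h to compounds in DMSO (≤1% final), 1–50 µg/mL. After washing, MTT (5 mg/mL in PBS) added for 4–6 h at 37 °C. Formazan dissolved in isopropanol, read at 570 nm. At least three measurements.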
On the technique in general: Tetrazolium dyes change colour on reduction, which living cells bring about.

The nature of data set [8]: Cytotoxicity against human lung fibroblast assessed as cell viability at 0.16 mM after 24 hrs by MTT assay. It counts as cell-based. The settings on record: human lung fibroblasts, read-out: Activity. In a few lines: as §4
Data set [9] can be described thus: Cytotoxicity against human lung fibroblast assessed as cell viability at 0.03 to 0.037 mM after 24 hrs by MTT assay. It counts as cell-based. Conditions: human lung fibroblasts, in the assay text read “0.003 to 0.037 mM” for “0.03 to 0.037 mM”, read-out: Activity. In a few lines: as §4
Data set [10] is described as follows: Cytotoxicity against human lung fibroblast assessed as cell viability at 50 ug/ml after 24 hrs by MTT assay. Format: cell-based. The settings on record: human lung fibroblasts, read-out: Activity. In a few lines:
as §4

A short description of data set [11]: Cytotoxicity against human lung fibroblast assessed as cell viability at 0.02 mM after 24 hrs by MTT assay. It counts as cell-based. Conditions: 20 µM. A digest of the protocol:
as §4

Data set [12] in a line: Cytotoxicity against human lung fibroblast assessed as cell viability at 0.04 mM after 24 hrs by MTT assay. Format: cell-based. The settings on record: 40 µM. In a few lines:
as §4

In the case of `C/C(=N\c1nc2ccccc2[nH]1)c1ccc(C)cc1`, the inhibition in data set [1] stood at 47%; in data set [2] it was 8%; in data set [5], 84%. Further, the inhibition entry in data set [3], in [4] and in data set [6] was “inactive” throughout.

Consider `CC(Cc1ccc(O)c(O)c1)C(C)Cc1ccc(O)c(O)c1` (stereo not drawn), for which the inhibition in data set [2] was 83%; in data set [3], 84%; in data set [4], 40%; in data set [6], 81%.

As to `C/C(=N\c1nc2ccccc2[nH]1)c1ccccc1`, the inhibition came to 18% in data set [1], 5% in data set [2], 67% in data set [5] and 0.3% in data set [6]. The inhibition result in data set [3] and in data set [4] was “inactive” in each case.

On to `CC1(c2cccc(Br)c2)C(=O)C(c2cccc(Br)c2)=Nc2nc3ccccc3n21` (stereo not drawn), for which the inhibition in data set [1] was 51%; in [2], 3%; in data set [3], 12%. Also, the inhibition result in data set [4] and in [6] was “inactive” throughout.

Turning to `C/C(=N\c1nc2ccccc2[nH]1)c1ccc2ccccc2c1`, the viability at 24 h, 170 µM in [7] stood at 62.5%. For the same compound, the inhibition turned out to be 26% in data set [1]; 7% in data set [2]; 98% in data set [3]; 18% in [4]; 97% in data set [5]; 5% in data set [6].

For the compound `C/C(=N\c1nc2ccccc2[nH]1)c1cccc(Br)c1`, the results for the inhibition in data set [1], in data set [2] and in data set [5] were 65%, 6% and 97%, respectively. Besides, the inhibition result in [3], in data set [4] and in data set [6] was “inactive” each time.

With `CC1(c2ccc(Br)cc2)C(=O)C(c2ccc(Br)cc2)=Nc2nc3ccccc3n21` (stereo not drawn), the inhibition worked out at 9% in data set [1]; 2% in data set [2]; 61% in data set [3]; 51% in [4]; 78% in data set [5]; 3% in data set [6].

With `C/C(=N\c1nc2ccccc2[nH]1)c1ccc(Cl)cc1`, the inhibition in data set [2] was 4%; in data set [3], 85%; in data set [4], 62%; in data set [5], 26%; in data set [6], 3%.

For `C/C(=N\c1nc2ccccc2[nH]1)c1ccc(Br)cc1`, the inhibition in data set [1] was found to be 22%; in data set [2], 4%; in data set [3], 18%; in [5] it was 50%. Further, the inhibition entry in [4] and in data set [6] was “inactive” in each case. The viability at 24 h, 160 µM in data set [8] amounted to 73.6%.

For `Cc1cccc(C2=Nc3nc4ccccc4n3C(C)(c3cccc(C)c3)C2=O)c1` (stereo not drawn), the inhibition in [1] was determined as 35%; in data set [2] it was 5%; in data set [3], 19%; in [5] it was 84%; in data set [6], 4%. In [4], the inhibition entry was “inactive”.

With `COc1cccc(/C(C)=N/c2nc3ccccc3[nH]2)c1`, the inhibition worked out at 69% in data set [1], 42% in data set [3] and 100% in [5]. In addition, the inhibition result in data set [2], in [4] and in [6] was “inactive” in each case.

With `C/C(=N\c1nc2ccccc2[nH]1)c1cccc(C)c1`, the inhibition amounted to 63% in data set [1], 8% in [3] and 77% in data set [5]. In addition, the inhibition entry in data set [2], in data set [4] and in data set [6] was “inactive” throughout.

In the case of `COc1ccc(/C(C)=N/c2nc3ccccc3[nH]2)cc1`, the inhibition in data set [1] was determined as 12%; in data set [2], 3%; in [3], 65%; in [4] it was 22%; in data set [5] it was 68%; in data set [6] it was 4%. Further, the viability at 24 h, up to 37 µM in data set [9] came out at 56%.

Take `CC1(c2ccc(Cl)cc2)C(=O)C(c2ccc(Cl)cc2)=Nc2nc3ccccc3n21` (stereo not drawn): the viability at 24 h, 50 ug/ml in [10] is 37%. The inhibition is 33% in data set [1], 2% in data set [2], 97% in data set [5] and 2% in [6]. In data set [11], the Activity entry is listed as “Non-toxic”. Moreover, the inhibition result in [3] and in data set [4] was “inactive” each time.

Regarding `COc1cccc(C2=Nc3nc4ccccc4n3C(C)(c3cccc(OC)c3)C2=O)c1` (stereo not drawn), the viability at 24 h, 50 ug/ml in data set [10] was determined as 63%. Also, the inhibition in data set [1] worked out at 3%; in [2], 2%; in data set [5], 100%; in data set [6], 3%. In addition, the inhibition result in [3] and in [4] was “inactive” in each case. In data set [12], the Activity result is listed as “Non-toxic”.

Take `Cc1cc(C(C)(C)C)c(O)c(C(C)(C)C)c1`: the inhibition in data set [2] worked out at 60%; in [6], 31%.

Take `CC1(c2ccccc2)C(=O)C(c2ccccc2)=Nc2nc3ccccc3n21` (stereo not drawn): the inhibition in data set [1] came out at 11%; in data set [2], 1%; in data set [3] it was 100%; in data set [4], 49%; in data set [5] it was 100%; in [6], 2%.

As to `Cc1c(C)c2c(c(C)c1O)CCC(C)(C(=O)O)O2` (stereo not drawn), the inhibition in [5] was found to be 63%.

As for `Cc1ccc(C2=Nc3nc4ccccc4n3C(C)(c3ccc(C)cc3)C2=O)cc1` (stereo not drawn), the inhibition turned out to be 8% in data set [1], 40% in data set [3] and 80% in data set [5]. The inhibition entry in data set [2], in [4] and in data set [6] was “inactive” each time.

For orientation: inhibition means how much of the control response was suppressed.
